# Results as given in ChEMBL document CHEMBL3797104, “Triazole tethered C5-curcuminoid-coumarin based molecular hybrids as novel antitubulin agents: Design, synthesis, biological investigation and docking studies” (Eur J Med Chem, 2016).
# Calls of active or inactive are those of the source. The rule behind the calls is not given here.
# Experiments:
# [1] = Cytotoxicity against human COLO205 cells assessed as growth inhibition at 50 uM after 48 hrs by SRB assay; format: functional; settings: COLO 205, 48 h, read-out: GI
# Outline: (§1)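 Single-concentration screen at 50 µM. Cells grew 24 h at 37 °C, then had 48 h exposure in complete medium.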
# [2] = Cytotoxicity against human COLO205 cells after 48 hrs by SRB assay; format: functional, cell-based; settings: COLO 205, 48 h
# Outline: (§2)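 SRB assay in 96-well plates. Cells were seeded and grown 24 h at 37 °C in a CO2 incubator, then given test material in complete medium for a further 48 h. Cells were fixed with cold 50% TCA for 1 h at 4 °C, stained 30 min with 0.4% SRB in 1% acetic acid, and washed with […]. IC50 was taken from multi-concentration testing, run only for hybrids giving >70% inhibition at 50 µM in at least one line.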
# [3] = Cytotoxicity against human HCT116 cells after 48 hrs by SRB assay; format: functional, cell-based; settings: HCT-116, 48 h; outline: as §2
# [4] = (§3) Cytotoxicity against human PC3 cells assessed as growth inhibition at 50 uM after 48 hrs by SRB assay; format: functional; settings: PC-3, 48 h, read-out: GI; outline: as §1
# [5] = Cytotoxicity against human HCT116 cells assessed as growth inhibition at 50 uM after 48 hrs by SRB assay; format: functional; settings: HCT-116, 48 h, read-out: GI; outline: as §1
# [6] = Cytotoxicity against human THP1 cells assessed as growth inhibition at 50 uM after 48 hrs by SRB assay; format: functional; settings: THP-1, 48 h, read-out: GI; outline: as §1
# [7] = Cytotoxicity against human THP1 cells after 48 hrs by SRB assay; format: functional, cell-based; settings: THP-1, 48 h; outline: as §2
# Tubulin = assay: Inhibition of tubulin (unknown origin) polymerization measured after 1 hr by ELISA plate reader analysis; format: protein-complex assay, Homo sapiens
# Outline: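 Kit-based turbidity assay using tubulin (10 mg in general tubulin buffer with GTP). Compounds were diluted from DMSO stocks, preincubated 2 min at 37 °C in general tubulin buffer, then tubulin diluted in polymerization buffer (general and glycerol tubulin buffers plus GTP) was added. Absorbance at 340 nm was read after 1 h at 37 °C.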
# PC-3 = assay: as §3; format: functional; outline: as §1
SMILES,inhibition of growth at 50 µM [1] [%],IC50 [2] [µM],IC50 [3] [µM],inhibition of growth at 50 µM [4] [%],inhibition of growth at 50 µM [5] [%],inhibition of growth at 50 µM [6] [%],IC50 [7] [µM],IC50 (Tubulin) [µM],growth inhibition (GI) (PC-3)
COc1cc(/C=C/C(=O)/C=C/c2cccs2)ccc1OCc1cn(CCOc2cc(=O)oc3ccccc23)nn1,66,11.4,9.29,12,71,76,7.14,,
COc1cc(/C=C/C(=O)/C=C/c2cc(OC)c(OC)c(OC)c2)ccc1OCc1cn(CCOc2cc(=O)oc3ccccc23)nn1,86,4.68,2.21,22,89,99,0.82,1.55,
COc1cccc(/C=C/C(=O)/C=C/c2ccc(OCc3cn(CCOc4cc(=O)oc5ccccc45)nn3)c(OC)c2)c1,69,11.9,9.76,13,70,77,7.13,,
COc1ccc(/C=C/C(=O)/C=C/c2ccc(OCc3cn(CCCOc4cc(=O)oc5ccccc45)nn3)c(OC)c2)cc1OC,65,13,11,9,67,73,8.51,,
COc1cc(/C=C/C(=O)/C=C/c2ccccc2)ccc1OCc1cn(CCOc2cc(=O)oc3ccccc23)nn1,54,,,10,56,61,,,
COc1ccccc1/C=C/C(=O)/C=C/c1ccc(OCc2cn(CCOc3cc(=O)oc4ccccc34)nn2)c(OC)c1,67,11.5,9.49,11,70,75,7.33,,
COc1ccc(/C=C/C(=O)/C=C/c2ccc(OCc3cn(CCOc4cc(=O)oc5ccccc45)nn3)c(OC)c2)cc1,68,11.3,9.29,15,71,78,7.41,,
COc1ccc(/C=C/C(=O)/C=C/c2ccc(OCc3cn(CCOc4cc(=O)oc5ccccc45)nn3)c(OC)c2)cc1OC,80,6.78,4.71,19,82,90,2.34,2.88,
COc1cc(/C=C/C(=O)/C=C/c2ccco2)ccc1OCc1cn(CCOc2cc(=O)oc3ccccc23)nn1,68,11.8,9.18,14,72,78,7.87,,
COc1cc(/C=C/C(=O)/C=C/c2cccc3ccccc23)ccc1OCc1cn(CCOc2cc(=O)oc3ccccc23)nn1,85,9.95,6.54,20,83,89,4.48,7.65,
COc1cc(/C=C/C(=O)/C=C/c2cccc3ccccc23)ccc1OCc1cn(CCCOc2cc(=O)oc3ccccc23)nn1,64,12.7,10.4,8,66,71,8.41,,
COc1ccc(/C=C/C(=O)/C=C/c2ccc(OCc3cn(CCCCOc4cc(=O)oc5ccccc45)nn3)c(OC)c2)cc1,49,,,,40,45,,,inactive
COc1cc(/C=C/C(=O)/C=C/c2cc(OC)c(OC)c(OC)c2)ccc1OCc1cn(CCCCOc2cc(=O)oc3ccccc23)nn1,60,,,5,63,65,,,
COc1ccc(/C=C/C(=O)/C=C/c2ccc(OCc3cn(CCCCOc4cc(=O)oc5ccccc45)nn3)c(OC)c2)cc1OC,53,,,,55,59,,,inactive
COc1cccc(/C=C/C(=O)/C=C/c2ccc(OCc3cn(CCCCCOc4cc(=O)oc5ccccc45)nn3)c(OC)c2)c1,34,,,,36,37,,,inactive
COc1cccc(/C=C/C(=O)/C=C/c2ccc(OCc3cn(CCCCOc4cc(=O)oc5ccccc45)nn3)c(OC)c2)c1,46,,,,44,47,,,inactive
COc1cc(/C=C/C(=O)/C=C/c2cccs2)ccc1OCc1cn(CCCCOc2cc(=O)oc3ccccc23)nn1,40,,,,41,44,,,inactive
COc1cc(/C=C/C(=O)/C=C/c2cccc3ccccc23)ccc1OCc1cn(CCCCCOc2cc(=O)oc3ccccc23)nn1,40,,,,42,44,,,inactive
COc1cc(/C=C/C(=O)/C=C/c2cccs2)ccc1OCc1cn(CCCCCOc2cc(=O)oc3ccccc23)nn1,30,,,,31,34,,,inactive
COc1cc(/C=C/C(=O)/C=C/c2cc(OC)c(OC)c(OC)c2)ccc1OCc1cn(CCCOc2cc(=O)oc3ccccc23)nn1,74,10.6,8.65,12,76,79,5.43,,
